Source: PubChem BioAssay (Broad Institute)
PGC1a acetyl inh: inhibitors of PGC1a acetylation signal, primary screen, cell-based, U2OS, AlphaScreen, inhibitor mode; AlphaScreen anti-acetyl-lysine; with virally co-expressed GCN5 acetyltransferase; inhibition, % at 15.6 µM; AID 651687, 2012; 350,000 compounds, 0.17% hits;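 active = every replicate shows inhibition of at least 40%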
Cneo AK release: Cryptococcus neoformans cell lysis inducers, primary screen, AK release luminescence, single concentration; lysis activity, % at 15 µM; 360,000 compounds, 0.2% hits; AID 651654, 2012; C. neoformans lysis, adenylate kinase release luminescence, 4 h; normalised: neutral wells 0, clomiphene wells 100;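 active = mean lysis activity across replicates of at least 80%, whatever share of replicates individually reach that level; inactive = mean lysis activity below 80%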
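Assay system: Cryptococcus neoformans yeast cells / Dosing: single-point compound dose / Timing: 4 h at 37 °C static, read 1 h later / Measured by: luminescence of released adenylate kinase using an AK detection reagent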
S100A4 inh HTS: inhibitors of S100A4-myosin IIA peptide binding, primary screen, biochemical, fluorescence polarization, TAMRA-MyoIIA peptide. Protein S100-A4 (Homo sapiens), P26447. inhibition, % at 10.7 µM. 360,000 compounds, 0.14% hits. AID 652163, 2013;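 active = mean inhibition of at least 70% across replicates, with every replicate also reaching that level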
Target sequence (P26447 whole entry, looked up): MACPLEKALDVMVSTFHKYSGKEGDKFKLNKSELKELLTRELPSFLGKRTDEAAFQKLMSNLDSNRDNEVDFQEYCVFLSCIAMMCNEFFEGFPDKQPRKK
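Test system – S100A4 monomer (human) · Compound – single-point compound testing · Schedule – 5 min incubation before reading · Probe or stimulus – TAMRA-labelled myosin IIA heavy-chain peptide probe, 5 nM · Benchmarks – neutral control DMSO, positive control TFP · Medium – Calcium-containing HEPES buffer, pH 7.2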
SIRT5 block: SIRT5 desuccinylase inhibitors, primary screen, biochemical, fluorescence imaging, single point, set 5 | 330,000 compounds, 1.1% hits | inhibition, % at 15 µM | NAD-dependent protein deacylase sirtuin-5, mitochondrial (Homo sapiens), Q9NXA8 | Purified SirT5, succinyl-peptide AMC, trypsin-coupled fluorescence | AID 652115, 2013; in the data active = inhibition above about 15%
Target sequence (Q9NXA8 whole entry, looked up): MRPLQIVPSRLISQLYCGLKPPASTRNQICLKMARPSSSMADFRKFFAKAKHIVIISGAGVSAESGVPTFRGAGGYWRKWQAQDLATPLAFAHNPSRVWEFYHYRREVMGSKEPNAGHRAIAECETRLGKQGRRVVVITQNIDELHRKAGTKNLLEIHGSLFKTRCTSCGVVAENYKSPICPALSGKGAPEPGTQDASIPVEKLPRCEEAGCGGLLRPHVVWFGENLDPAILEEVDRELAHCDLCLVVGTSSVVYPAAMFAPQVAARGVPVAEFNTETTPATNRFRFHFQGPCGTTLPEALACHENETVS
C2C12 statin: suppressors of statin myotoxicity in C2C12 myotubes, primary screen, cell-based, single point, plate reader; rescue of ATP level, % at 7.49 µM; AID 602340, 2012; C2C12 myotubes + simvastatin, ATP luminescence, 48 h; scaled: DMSO 0, geranylgeraniol control 100; 330,000 compounds, 0.78% hits;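 active = mean ATP rescue above about 67%, or every replicate alone reaching that limit, limit read from the data, passing the limit was not always enough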;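 note: myotubes were challenged with 10 µM simvastatin during compound exposure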
rRNA inh HTS: reduced GFP signal of wild-type E. coli, primary screen, bacterial rRNA inhibitor project, GFP/RFP fluorescence, OD600, single point; E. coli WT GFP vs humanized-ribosome RFP mutants, 24 h; stronger effect = lower value; DMSO median 0, no signal -100; GFP signal change (wild-type ribosome), % (no concentration beside the values); 350,000 compounds, 1.6% hits; AID 720706, 2013;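 active = significant combined selectivity score with lowered wild-type GFP, culture density cut under 30%, mutant RFP and density less affected; inactive = any of these conditions unmet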
Hits are given with their value; - = inactive; . = no result shown. Only some compounds are listed: those with a hit (about 3% of all), similar ones and a draw of the others.

SMILES	PGC1a acetyl inh	Cneo AK release	S100A4 inh HTS	SIRT5 block	C2C12 statin	rRNA inh HTS
Cc1ccc(C(=O)c2ccccc2C(=O)OCC(=O)N2CCCC2)cc1	-	-	-	-	-	-
Cc1[nH]nc2c1C(c1ccc(Br)cc1)N(Cc1ccccc1)C2=O (stereo not drawn)	.	.	-	-	.	-25.4
CC(C)NC(=O)N(C)C[C@H]1OCCCC[C@@H](C)Oc2ccc(NC(=O)c3ccccc3)cc2C(=O)N([C@@H](C)CO)C[C@@H]1C	-	91.5	-	-	.	-
COc1ccccc1NC(=O)c1c(N=Cc2c(O)ccc3ccccc23)cnn1C	-	.	-	-	.	-
Cc1nnc(N2C(=O)C(O)=C(C(=O)c3ccco3)C2c2ccc(C(C)(C)C)cc2)s1 (stereo not drawn)	-	-	.	.	117	.
C[C@@H]1CN([C@@H](C)CO)C(=O)c2cc(NC(=O)c3ccncc3)ccc2O[C@@H]1CN(C)Cc1ccc(-c2ccccc2)cc1	-	-	-	-	-	-
O=C(Nc1cccc(C(F)(F)F)c1)C1CCN(S(=O)(=O)c2cnc[nH]2)CC1	-	-	.	.	106.9	.
COc1ccc2c3c(n(C)c2c1)[C@H](CO)N(CC1CC1)CC31CCN(C(=O)c2ccc3c(c2)OCO3)CC1	-	.	-	-	.	-
CN(C)CC(=O)N1[C@H](CO)[C@H](c2ccccc2)C12CN(CCC(F)(F)F)C2	-	.	-	-	.	-
COc1cc2[nH]c(=O)n(CCCC(=O)N3CC=C(c4ccccc4)CC3)c(=O)c2cc1OC	-	-	.	.	-	.
O=C(CSCCO)N1CCc2ccccc21	-	-	.	.	115.8	.
C[C@H]1CN([C@@H](C)CO)C(=O)Cc2cc(NC(=O)Nc3ccccc3)ccc2O[C@H]1CN(C)C(=O)Nc1cccc2ccccc12	-	-	-	-	-	-
CN1CCN(C(=O)C[C@@H]2CC[C@@H]3[C@H](COC[C@H](O)CN3C(=O)Nc3ccc(Cl)cc3)O2)CC1	-	-	-	-	-	-17.6
CN(C)CC(=O)Nc1ccc2c(c1)[C@@H]1C[C@H](CC(=O)NCC3CC3)O[C@H](CO)[C@@H]1O2	-	-	-	-	-	-
C[C@@H]1CN([C@H](C)CO)C(=O)Cc2cc(N(C)C)ccc2O[C@H]1CN(C)Cc1ccc(Oc2ccccc2)cc1	-	-	-	-	-	-
COc1ccc(-c2nc(C(=O)O)cs2)cc1OC	-	.	-	-	-	-
CCOC(=O)c1c(C)[nH]c(C(=O)C(C)OC(=O)c2cnc(C)cn2)c1C (stereo not drawn)	-	-	-	-	-	-25.5
C[C@@H]1CN([C@H](C)CO)C(=O)c2cc(NC(=O)Nc3ccc4c(c3)OCO4)ccc2O[C@@H](C)CCCCO[C@@H]1CN(C)C(=O)C1CCCCC1	-	-	-	-	.	-
CCNC(=O)C[C@H]1CC[C@@H]2[C@H](COC[C@@H](O)CN2C(=O)CC)O1	-	-	-	-	-	-
COc1cccc(NC(=O)CN(C)C(=O)Cn2[nH]c(=O)c3ccccc3c2=O)c1	.	-	-	-	-	-
O=C(C[C@@H]1CC[C@@H]2[C@H](COC[C@H](O)CN2Cc2ccc(Cl)cc2)O1)NCc1cccc(F)c1	-	-	-	-	-	-
CN(CCOCCOc1ccc(Cl)cc1Br)Cc1ccccc1	-	.	-	-	.	-37
CCC(C)NCCOc1ccc(C(C)(C)c2ccccc2)cc1 (stereo not drawn)	-	-	-	-	-	-53.3
CCS(=O)(=O)Nc1ccc2c(c1)C(=O)N(C)[C@H]1CC[C@@H](CC(=O)N3CCOCC3)O[C@@H]1CO2	-	-	-	-	-	-
Cc1cc(NN=Cc2ccccn2)nc2ccccc12	.	.	-	.	.	.
SMILES	PGC1a acetyl inh	Cneo AK release	S100A4 inh HTS	SIRT5 block	C2C12 statin	rRNA inh HTS
COc1ccc(C#Cc2ccc3c(c2)O[C@@H](CN(C)C(C)=O)[C@@H](C)CN([C@H](C)CO)S3(=O)=O)cc1	-	102	-	-	-	-
CCOCCCNC(=O)/C=C1\Sc2ccccc2N(Cc2ccccc2F)C1=O	-	-	-	-	-	-17
CCOCCCNC(=O)CCc1nnc2n(CCC(C)C)c(=O)c3ccccc3n12	-	-	-	-	-	-
CCn1c(C)nc2cc(C(=O)NNC(=S)Nc3ccccc3OC)ccc21	.	.	-	-	.	-19.5
CC(C)Sc1nc2c(c(=O)[nH]c(=O)n2C)n1Cc1ccc(Cl)cc1	-	-	.	.	149	.
COc1ccc(C(=O)NC(=S)Nc2ccc(CN3CCCCC3)cc2)cc1Cl	.	.	-	-	.	-20
O=CNc1cc(-c2ccsc2)cn2c(-c3ccccc3)cnc12	.	146	-	.	-	-
Cc1ccc(-c2cnc3c(c2)C(=O)N([C@H](C)CO)C[C@@H](C)[C@H](CN(C)C(=O)c2ccc(F)cc2)O3)cc1	-	-	-	-	-	-
O=C(CSc1nnc(-c2ccco2)n1-c1ccccc1)NCc1ccco1	-	-	.	.	-	.
CC(C)C1C(C#N)=C(N)Oc2n[nH]c(-c3ccccc3)c21 (stereo not drawn)	-	-	.	.	.	.
Oc1ccc(N=Nc2ccccc2)cc1	-	-	-	-	-	-
O=C(Oc1c(-c2ccccc2)c(=O)n2c3c(cccc13)CC2)c1ccccc1	-	-	-	-	.	-28
C[C@H]1CN([C@@H](C)CO)C(=O)c2cccc(NS(=O)(=O)c3cn(C)cn3)c2O[C@H]1CN(C)S(=O)(=O)c1ccc(Cl)cc1	-	-	-	-	-	-
COc1ccc(NCC(=O)Nc2ccc(Cl)cc2C)c(OC)c1	-	-	-	-	-	-19.2
Cc1ccccc1-c1ccc2c(c1)O[C@@H](CN(C)C(=O)Nc1ccc(F)cc1)[C@@H](C)CN([C@@H](C)CO)S2(=O)=O	-	-	-	19.3	-	-
O=C(COC(=O)C12CC3CC(CC(O)(C3)C1)C2)NCCc1ccc(Cl)cc1	-	.	-	-	.	-20.0
